In ChEMBL document CHEMBL1909601, “Synthesis and structure-activity relationship studies of dihydronaphthyridinediones as a novel structural class of potent and selective PDE7 inhibitors” (Bioorg Med Chem Lett, 2011):

Assays:
[1] = Inhibition of bovine PDE6; parameters: species or system Bos taurus
[2] = target: cGMP-specific 3',5'-cyclic phosphodiesterase (Homo sapiens, UniProt O76074); assay: Inhibition of human recombinant PDE5A
[3] = target: cGMP-inhibited 3',5'-cyclic phosphodiesterase 3A (Homo sapiens, UniProt Q14432); assay: Inhibition of human recombinant PDE3A
Sequence of cGMP-inhibited 3',5'-cyclic phosphodiesterase 3A (Q14432 whole entry): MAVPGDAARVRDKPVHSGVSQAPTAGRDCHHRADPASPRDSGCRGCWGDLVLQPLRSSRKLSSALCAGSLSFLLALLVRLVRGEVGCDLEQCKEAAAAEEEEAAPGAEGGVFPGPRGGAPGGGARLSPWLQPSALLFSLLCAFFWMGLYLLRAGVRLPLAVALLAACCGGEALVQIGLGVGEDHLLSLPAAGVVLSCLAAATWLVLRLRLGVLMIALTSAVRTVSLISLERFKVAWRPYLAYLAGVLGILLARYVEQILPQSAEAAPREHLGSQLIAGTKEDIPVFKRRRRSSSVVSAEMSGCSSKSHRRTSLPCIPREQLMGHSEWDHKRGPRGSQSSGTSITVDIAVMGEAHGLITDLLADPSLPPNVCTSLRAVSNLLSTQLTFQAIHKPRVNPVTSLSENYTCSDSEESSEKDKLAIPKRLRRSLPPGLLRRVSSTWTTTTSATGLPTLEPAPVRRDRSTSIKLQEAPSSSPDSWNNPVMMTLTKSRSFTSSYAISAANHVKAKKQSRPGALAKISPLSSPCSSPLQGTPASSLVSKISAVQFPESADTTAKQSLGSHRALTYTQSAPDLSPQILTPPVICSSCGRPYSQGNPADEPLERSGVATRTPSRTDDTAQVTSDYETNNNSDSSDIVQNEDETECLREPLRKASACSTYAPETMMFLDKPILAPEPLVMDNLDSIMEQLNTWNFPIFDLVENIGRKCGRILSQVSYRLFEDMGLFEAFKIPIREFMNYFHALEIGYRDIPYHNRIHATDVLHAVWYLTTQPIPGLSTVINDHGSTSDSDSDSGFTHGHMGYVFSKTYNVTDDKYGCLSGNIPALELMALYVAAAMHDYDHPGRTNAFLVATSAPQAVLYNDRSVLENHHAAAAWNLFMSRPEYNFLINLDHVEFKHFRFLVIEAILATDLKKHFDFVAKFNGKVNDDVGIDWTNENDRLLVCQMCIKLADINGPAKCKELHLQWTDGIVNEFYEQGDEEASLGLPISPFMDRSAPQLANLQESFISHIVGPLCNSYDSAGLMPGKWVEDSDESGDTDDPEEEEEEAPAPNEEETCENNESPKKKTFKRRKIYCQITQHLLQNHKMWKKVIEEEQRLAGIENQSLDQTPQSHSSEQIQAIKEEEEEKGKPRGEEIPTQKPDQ

[4] = target: High affinity cGMP-specific 3',5'-cyclic phosphodiesterase 9A (Homo sapiens, UniProt O76083); assay: Inhibition of human recombinant PDE9A
Sequence of High affinity cGMP-specific 3',5'-cyclic phosphodiesterase 9A (O76083 whole entry): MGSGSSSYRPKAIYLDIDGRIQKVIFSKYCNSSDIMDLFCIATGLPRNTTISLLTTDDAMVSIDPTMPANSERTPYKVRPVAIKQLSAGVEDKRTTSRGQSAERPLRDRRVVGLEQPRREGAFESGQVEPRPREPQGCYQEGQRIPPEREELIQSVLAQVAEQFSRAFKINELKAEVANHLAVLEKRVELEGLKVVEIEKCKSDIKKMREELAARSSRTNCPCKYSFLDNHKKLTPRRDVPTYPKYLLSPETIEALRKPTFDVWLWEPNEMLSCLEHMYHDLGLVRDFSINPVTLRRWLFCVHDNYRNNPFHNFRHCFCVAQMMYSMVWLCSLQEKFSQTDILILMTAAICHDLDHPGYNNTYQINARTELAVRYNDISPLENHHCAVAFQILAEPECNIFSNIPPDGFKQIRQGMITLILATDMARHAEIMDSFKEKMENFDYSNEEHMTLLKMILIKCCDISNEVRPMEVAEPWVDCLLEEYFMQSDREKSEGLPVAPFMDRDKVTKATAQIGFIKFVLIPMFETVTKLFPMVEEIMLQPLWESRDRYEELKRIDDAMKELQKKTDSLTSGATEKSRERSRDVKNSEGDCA

[5] = target: 3',5'-cyclic-AMP phosphodiesterase 4A (Homo sapiens, UniProt P27815); assay: Inhibition of human recombinant PDE4A4 expressed in baculovirus infected insect Sf21 cells after 30 mins by scintillation proximity assay
Sequence of 3',5'-cyclic-AMP phosphodiesterase 4A (P27815 whole entry): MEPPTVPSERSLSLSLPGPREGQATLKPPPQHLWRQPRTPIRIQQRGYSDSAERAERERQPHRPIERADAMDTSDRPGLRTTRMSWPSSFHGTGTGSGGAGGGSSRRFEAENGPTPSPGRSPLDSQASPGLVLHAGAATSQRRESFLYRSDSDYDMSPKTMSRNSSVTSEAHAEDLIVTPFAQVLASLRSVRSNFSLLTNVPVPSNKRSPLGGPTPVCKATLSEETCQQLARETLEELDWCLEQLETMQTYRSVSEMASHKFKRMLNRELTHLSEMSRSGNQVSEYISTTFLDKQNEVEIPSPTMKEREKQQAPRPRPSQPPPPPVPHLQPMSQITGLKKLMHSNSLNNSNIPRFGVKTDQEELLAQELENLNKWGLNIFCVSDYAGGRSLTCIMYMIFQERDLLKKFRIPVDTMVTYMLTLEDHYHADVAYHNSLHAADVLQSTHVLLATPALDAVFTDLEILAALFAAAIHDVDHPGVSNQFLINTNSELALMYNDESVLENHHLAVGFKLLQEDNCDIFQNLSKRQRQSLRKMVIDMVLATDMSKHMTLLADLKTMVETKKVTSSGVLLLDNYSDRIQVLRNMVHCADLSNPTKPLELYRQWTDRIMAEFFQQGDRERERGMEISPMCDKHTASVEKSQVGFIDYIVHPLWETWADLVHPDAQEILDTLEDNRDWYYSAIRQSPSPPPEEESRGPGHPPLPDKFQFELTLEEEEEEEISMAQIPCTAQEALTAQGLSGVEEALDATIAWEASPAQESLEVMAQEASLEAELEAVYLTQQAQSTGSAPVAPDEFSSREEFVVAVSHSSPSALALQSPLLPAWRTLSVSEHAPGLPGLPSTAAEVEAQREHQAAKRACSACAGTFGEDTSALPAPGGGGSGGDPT
How it was run: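 Full-length human recombinant enzyme expressed in baculovirus-infected Sf21 cells. Scintillation proximity assay with 500 nM [3H]-cAMP substrate in 80 mM Tris/10 mM MgSO4, pH 7.4. Incubated 30 min at 37 °C, then SPA beads added and plates counted. Background taken in presence of 10 µM rolipram. IC50 reported.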

[6] = target: Dual specificity calcium/calmodulin-dependent 3',5'-cyclic nucleotide phosphodiesterase 1B (Homo sapiens, UniProt Q01064); assay: Inhibition of human recombinant PDE1B
Sequence of Dual specificity calcium/calmodulin-dependent 3',5'-cyclic nucleotide phosphodiesterase 1B (Q01064 whole entry): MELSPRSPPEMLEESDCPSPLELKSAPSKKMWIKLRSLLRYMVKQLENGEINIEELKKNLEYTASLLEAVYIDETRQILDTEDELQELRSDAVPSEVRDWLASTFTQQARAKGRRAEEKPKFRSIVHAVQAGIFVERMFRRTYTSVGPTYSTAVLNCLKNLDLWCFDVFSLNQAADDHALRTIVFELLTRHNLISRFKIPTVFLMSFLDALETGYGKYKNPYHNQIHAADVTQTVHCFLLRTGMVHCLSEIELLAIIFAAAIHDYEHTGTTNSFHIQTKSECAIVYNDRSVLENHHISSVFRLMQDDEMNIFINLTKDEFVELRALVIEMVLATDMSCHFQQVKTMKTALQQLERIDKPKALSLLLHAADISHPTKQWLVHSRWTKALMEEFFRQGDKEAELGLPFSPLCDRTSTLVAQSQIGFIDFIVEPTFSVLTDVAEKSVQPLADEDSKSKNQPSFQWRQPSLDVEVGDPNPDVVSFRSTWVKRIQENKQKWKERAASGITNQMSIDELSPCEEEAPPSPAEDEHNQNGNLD

[7] = target: Dual 3',5'-cyclic-AMP and -GMP phosphodiesterase 11A (Homo sapiens, UniProt Q9HCR9); assay: Inhibition of human recombinant PDE11A
Sequence of Dual 3',5'-cyclic-AMP and -GMP phosphodiesterase 11A (Q9HCR9 whole entry): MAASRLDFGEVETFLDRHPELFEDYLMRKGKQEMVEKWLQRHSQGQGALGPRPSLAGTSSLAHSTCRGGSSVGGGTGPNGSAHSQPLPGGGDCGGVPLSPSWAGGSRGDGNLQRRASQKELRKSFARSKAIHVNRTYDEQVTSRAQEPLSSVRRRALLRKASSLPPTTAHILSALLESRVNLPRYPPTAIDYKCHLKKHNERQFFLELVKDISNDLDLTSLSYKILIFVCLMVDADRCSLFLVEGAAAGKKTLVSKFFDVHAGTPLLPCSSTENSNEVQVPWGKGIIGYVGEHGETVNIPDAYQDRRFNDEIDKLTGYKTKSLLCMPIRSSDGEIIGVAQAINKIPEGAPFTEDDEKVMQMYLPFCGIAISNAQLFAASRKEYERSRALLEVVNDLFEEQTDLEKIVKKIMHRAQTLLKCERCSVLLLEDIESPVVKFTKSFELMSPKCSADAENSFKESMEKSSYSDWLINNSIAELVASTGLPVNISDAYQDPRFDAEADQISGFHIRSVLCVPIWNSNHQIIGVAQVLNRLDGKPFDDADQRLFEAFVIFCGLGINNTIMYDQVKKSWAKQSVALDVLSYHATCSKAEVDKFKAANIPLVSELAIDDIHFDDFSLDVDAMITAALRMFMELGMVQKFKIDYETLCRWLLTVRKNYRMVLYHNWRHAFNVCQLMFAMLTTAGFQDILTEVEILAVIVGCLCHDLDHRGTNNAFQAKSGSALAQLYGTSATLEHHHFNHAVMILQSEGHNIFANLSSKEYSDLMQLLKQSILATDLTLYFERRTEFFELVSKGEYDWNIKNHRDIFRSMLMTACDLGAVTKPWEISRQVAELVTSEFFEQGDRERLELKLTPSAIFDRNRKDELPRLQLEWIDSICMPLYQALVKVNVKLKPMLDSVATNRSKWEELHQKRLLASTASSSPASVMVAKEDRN

[8] = target: High affinity 3',5'-cyclic-AMP phosphodiesterase 7A (Homo sapiens, UniProt Q13946); assay: Inhibition of human recombinant PDE7A1 expressed in baculovirus infected insect Sf21 cells after 30 mins by scintillation proximity assay
Sequence of High affinity 3',5'-cyclic-AMP phosphodiesterase 7A (Q13946 whole entry): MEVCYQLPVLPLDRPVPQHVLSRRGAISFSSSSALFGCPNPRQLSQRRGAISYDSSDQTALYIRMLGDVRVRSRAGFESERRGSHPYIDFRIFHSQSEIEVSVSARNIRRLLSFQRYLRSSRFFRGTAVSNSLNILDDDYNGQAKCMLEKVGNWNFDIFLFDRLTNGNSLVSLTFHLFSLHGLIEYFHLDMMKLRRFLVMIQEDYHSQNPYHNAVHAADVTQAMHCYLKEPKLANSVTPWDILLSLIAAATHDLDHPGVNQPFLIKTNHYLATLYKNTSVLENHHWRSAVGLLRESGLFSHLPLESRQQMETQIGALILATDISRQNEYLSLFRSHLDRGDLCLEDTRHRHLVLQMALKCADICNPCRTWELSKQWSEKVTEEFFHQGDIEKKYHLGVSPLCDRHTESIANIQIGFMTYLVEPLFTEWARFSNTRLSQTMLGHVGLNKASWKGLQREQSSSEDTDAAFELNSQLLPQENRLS
How it was run: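 Full-length human recombinant PDE7A1 produced in baculovirus-infected Sf21 cells. SPA read-out with [3H]-cAMP at 20 nM in 80 mM Tris/10 mM MgSO4, pH 7.4. Reaction run 30 min at 37 °C before bead addition and scintillation counting. Background measured without enzyme. IC50 derived.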

[9] = target: cAMP and cAMP-inhibited cGMP 3',5'-cyclic phosphodiesterase 10A (Homo sapiens, UniProt Q9Y233); assay: Inhibition of human recombinant PDE10A
[10] = target: cGMP-dependent 3',5'-cyclic phosphodiesterase (Homo sapiens, UniProt O00408); assay: Inhibition of human recombinant PDE2A
Homo sapiens = organism: Homo sapiens; assay: Selectivity ratio of IC50 for human recombinant PDE4A4 to IC50 for human recombinant PDE7A1
How it was run: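 Ratio of IC50 values for the two enzymes. PDE4A4 run at 500 nM [3H]-cAMP with a 10 µM rolipram background; PDE7A1 run at 20 nM [3H]-cAMP with a no-enzyme background. Both used full-length human enzymes from Sf21 cells, 30 min at 37 °C, pH 7.4 Tris/MgSO4, SPA read-out.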

[11] = target: High affinity cAMP-specific and IBMX-insensitive 3',5'-cyclic phosphodiesterase 8A (Homo sapiens, UniProt O60658); assay: Inhibition of human recombinant PDE8A

| Compound | IC50 [1] [nM] | IC50 [2] [nM] | IC50 [3] [nM] | IC50 [4] [nM] | IC50 [5] [nM] | IC50 [6] [nM] | IC50 [7] [nM] | IC50 [8] [nM] | IC50 [9] [nM] | IC50 [10] [nM] | Ratio IC50 (Homo sapiens) | IC50 [11] [nM] |
| --- | --- | --- | --- | --- | --- | --- | --- | --- | --- | --- | --- | --- |
| CCN(CC)c1ccc(NC(=O)c2cn(Cc3c(F)cccc3Cl)c3ccc(=O)[nH]c3c2=O)cc1 | > 5000 | > 5000 | > 5000 | > 5000 | > 5000 | > 5000 | > 5000 | 60 | > 5000 | > 5000 | > 83 | > 5000 |
| O=C(Nc1ccc(N2CCOCC2)cc1)c1cn(Cc2c(F)cccc2Cl)c2ccc(=O)[nH]c2c1=O | > 1000 | > 1000 | > 1000 | > 1000 | > 1000 | > 1000 | > 1000 | 13 | > 1000 | > 1000 | > 77 | > 1000 |
